{"source": "paper PMC9453980", "about": "(ACS Omega, 2022)", "key": {"[1]": {"system": "BaPif1 (Bacteroides sp. 2-1-16)", "assay": "fluorescence polarization"}, "[2]": {"target": "T1, hPif1-HD (Homo sapiens, UniProt Q9H611)", "T1 sequence (Q9H611 200-641)": "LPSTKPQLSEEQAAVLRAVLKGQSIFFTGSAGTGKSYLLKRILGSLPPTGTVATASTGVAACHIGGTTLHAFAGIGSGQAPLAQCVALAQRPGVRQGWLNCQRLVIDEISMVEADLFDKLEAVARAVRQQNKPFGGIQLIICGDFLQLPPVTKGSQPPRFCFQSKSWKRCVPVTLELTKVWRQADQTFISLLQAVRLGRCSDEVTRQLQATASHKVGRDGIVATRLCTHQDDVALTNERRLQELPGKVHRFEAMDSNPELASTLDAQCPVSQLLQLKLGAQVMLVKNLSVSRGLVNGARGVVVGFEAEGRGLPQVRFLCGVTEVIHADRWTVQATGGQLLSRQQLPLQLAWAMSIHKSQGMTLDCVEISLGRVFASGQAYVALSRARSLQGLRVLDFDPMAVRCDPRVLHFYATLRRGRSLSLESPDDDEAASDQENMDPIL", "assay": "ATPase activity assay", "assay_type": "biochemical", "how_it_was_run": "(§1)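 ATP depletion (luciferase) assay. BaPif1 (GST fusion expressed in E. coli BL21(DE3), tag cleaved) or hPif1 helicase domain (aa200-641, N-terminal His6, E. coli BL21(DE3)), at 0.1 mg/mL. Protein was preincubated with a compound dilution series for 30 min at 25 °C in 20 mM Tris-HCl pH 7.5, 150 mM NaCl, 5 mM MgCl2, 5% DMSO final. 100 nM ssDNA and 100 nM ATP were added, 10 min at 25 °C, then stopped with NaOH. Remaining ATP was read as firefly luciferase luminescence.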"}, "[3]": {"system": "BaPif1 C380A mutant", "assay": "Filtration-dilution reversibility experiment, C380A mutant", "assay_type": "biochemical, Bacteroides sp. 2-1-16", "settings": "filtration experiments", "how_it_was_run": "(§2)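 Reversibility test. Wild-type or C380A BaPif1 at 0.1 mg/mL in ATPase buffer was incubated 30 min with 5% DMSO or 50 μM compound in 5% DMSO. It was concentrated on a 10 kDa cut-off centrifugal filter and the retentate diluted 10-fold with buffer. This was done three times (1000-fold total). Residual ATPase activity was then measured by the luciferase ATP assay and expressed as percent inhibition.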"}, "[4]": {"system": "\"Cys-conserved\" kinases", "settings": "10 μM TD, panel of 68 kinases; cited from earlier work"}, "[5]": {"target": "T1, hPif1-HD", "assay": "Helicase", "assay_type": "biochemical", "settings": "20 μM hPif1-HD, 20 bp dsDNA with 5′ dT55 tail"}, "[6]": {"system": "HeLa cells", "assay": "Western blot of Pif1, RPA2 and γH2AX", "assay_type": "cell-based, human", "settings": "10 μM TD combined with 2.5 mM HU", "how_it_was_run": "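HeLa lysates were made in RIPA buffer with protease inhibitor at 4 °C and quantified by BCA. 10−30 μg per lane was run on SDS-PAGE and blotted to PVDF. Membranes were blocked 1 h in 5% milk and probed overnight at 4 °C for Pif1, RPA2, γH2AX and GAPDH (loading control). HRP anti-mouse secondary (1:5000, 1 h) and ECL detection followed.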"}, "[7]": {"target": "BaPif1", "assay": "ATPase activity assay", "assay_type": "biochemical, Bacteroides sp. 2-1-16", "settings": "read-out: IC50, inhibition of ATPase activity of BaPif1", "how_it_was_run": "as §1"}, "[8]": {"system": "BaPif1", "assay": "F-EMSA assay of BaPif1-dT12 interaction", "assay_type": "binding, Bacteroides sp. 2-1-16"}, "[9]": {"system": "BaPif1 C380A mutant", "assay": "FP assay of DNA-binding activity, C380A mutant", "design": "species or system Bacteroides sp. 2-1-16", "how_it_was_run": "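FP competition with FAM-labelled DNA in 25 mM Tris-HCl pH 7.5, 5 mM MgCl2 (ex 480/em 520 nm). The C380A point mutant was made by PCR mutagenesis and purified as for wild type, and was compared with wild-type BaPif1. Each protein was held with 50 μM test compound across a range of DTT concentrations to give dose-response curves.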"}, "[10]": {"system": "BaPif1 C234A mutant", "assay": "FP assay of DNA-binding activity, C234A mutant", "design": "species or system Bacteroides sp. 2-1-16"}, "[11]": {"system": "BaPif1", "assay": "Helicase", "assay_type": "biochemical, Bacteroides sp. 2-1-16", "settings": "gel-based titration"}, "[12]": {"system": "BaPif1", "assay": "Filtration-dilution reversibility experiment", "assay_type": "biochemical, Bacteroides sp. 2-1-16", "settings": "50 μM compound, three filtration and dilution cycles, 1000-fold dilution", "how_it_was_run": "as §2"}, "[13]": {"system": "GSK-3β", "settings": "cited from earlier work"}, "[14]": {"target": "T1, hPif1-HD", "assay": "FP assay of DNA-binding activity", "how_it_was_run": "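Fluorescence polarization read at ex 480/em 520 nm. The hPif1 helicase domain (aa200-641, His6-tagged) was at 10 μM with 0.5 μM FAM-labelled DNA and a titration of test compound. Buffer was 25 mM Tris-HCl pH 7.5, 5 mM MgCl2, with no DTT. IC50 was obtained by fitting the binding curves.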"}, "[15]": {"system": "HeLa cells", "assay": "RPA foci formation", "assay_type": "cell-based, human", "how_it_was_run": "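HeLa cells were seeded for 24 h, then treated with test agents for 24 h. They were fixed in 4% paraformaldehyde for 20 min, permeabilized with 0.3% Triton X-100 and blocked in 5% BSA. Cells were stained overnight at 4 °C for RPA2 and γH2AX, then with fluorescent secondaries and DAPI. Automated microscopy scored the percentage of RPA-foci-positive cells.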"}}}
{"compound": "TTTTTTTTTTTTTTTTTT [FAM-dT18]", "values": [{"measurement": "Kd", "setting": "[1]", "result": 7, "unit": "µM"}]}
{"compound": "O=c1sn(-c2cccc3ccccc23)c(=O)n1Cc1ccccc1", "note": "[TD, Tideglusib]", "values": [{"measurement": "IC50", "setting": "[2]", "result": "2.5 ± 0.1", "unit": "µM"}, {"measurement": "Reversibility of inhibition of C380A ATPase activity after filtration", "setting": "[3]", "result": "reversible"}, {"measurement": "Number of \"Cys-conserved\" kinases significantly inhibited", "setting": "[4]", "result": "10 of the 26"}, {"measurement": "Concentration at which helicase activity of hPif1-HD was inhibited", "setting": "[5]", "result": 7.8, "unit": "µM"}, {"measurement": "Protein level of Pif1 and RPA", "setting": "[6]", "result": "did not alter"}, {"measurement": "Protein level of γH2AX", "setting": "[6]", "result": "slightly decreased"}, {"measurement": "IC50", "setting": "[7]", "result": "2.3 ± 0.13", "unit": "µM"}, {"measurement": "Blocking of ssDNA binding to BaPif1 (F-EMSA), in words", "setting": "[8]", "result": "could block the binding of single-stranded DNA (ssDNA) to the BaPif1 protein"}, {"measurement": "Sensitivity of C380A mutant to the compound compared with wild-type", "setting": "[9]", "result": "less sensitive"}, {"measurement": "Sensitivity of C234A mutant to the compound compared with wild-type", "setting": "[10]", "result": "little change"}, {"measurement": "Concentration at which unwinding (helicase) activity of BaPif1 was inhibited", "setting": "[11]", "result": 4, "unit": "µM"}, {"measurement": "Reversibility of inhibition of BaPif1 ATPase activity after filtration-dilution", "setting": "[12]", "result": "irreversible"}, {"measurement": "Reversibility of GSK-3β inhibition", "setting": "[13]", "result": "irreversibly"}, {"measurement": "IC50", "setting": "[14]", "result": "5.79 ± 0.6", "unit": "µM"}, {"measurement": "Reduction of RPA foci formation", "setting": "[15]; 10 μM TD combined with 2.5 mM HU, 24 h", "result": 20, "unit": "%"}]}
{"compound": "NC(=O)NO", "note": "[HU, hydroxyurea]", "values": [{"measurement": "Induction of RPA foci formation", "setting": "[15]; 2.5 mM HU", "result": "efficiently induce RPA foci formation"}]}
